Laboratory results: ChEMBL document CHEMBL1122297, “Stereospecific synthesis of chiral metabolites of ifosfamide and their determination in the urine” (J Med Chem, 1983)

Key:
[1] = Portion of holoxan excreted in the form of the metabolite from 1500 mL of urine on day 9 was determined in embryonal rhabdomyosarcoma patients treated with ifosfamide; type: ADME, tissue-based; conditions: human, in vivo
How it was run: (§1)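 Patients received ifosfamide at 2 g per day for 10 days, and daily urine was collected. Urine from days 1 and 2 was dropped because it had been stored at room temperature. Solids were centrifuged off. Supernatant was examined by 31P NMR, and amounts were taken from the electronically integrated spectra.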

[2] = Portion of holoxan excreted in the form of the metabolite from 1600 mL of urine on day 10 was determined in embryonal rhabdomyosarcoma patients treated with ifosfamide; type: ADME, tissue-based; conditions: human, in vivo; how it was run: as §1
[3] = Portion of holoxan excreted in the form of the metabolite from 1700 mL of urine on day 5 was determined in embryonal rhabdomyosarcoma patients treated with ifosfamide; type: ADME, tissue-based; conditions: human, in vivo; how it was run: as §1
[4] = Portion of holoxan excreted in the form of the metabolite from 2310 mL of urine on day 4 was determined in embryonal rhabdomyosarcoma patients treated with ifosfamide; type: ADME, tissue-based; conditions: human, in vivo; how it was run: as §1
[5] = Percent ratio of the enantiomeric form (+)R extracted from the urine of alveolar rhabdomyosarcoma patients was determined; type: ADME, tissue-based; conditions: human
How it was run: (§2)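 Patients were dosed with ifosfamide at 2 g per day for 10 days. Solids were centrifuged out of the urine. The supernatant was extracted with chloroform and with ethyl acetate before the enantiomeric composition was determined, because signals of parent drug and metabolite overlapped in crude concentrated urine.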

[6] = Percent ratio of the enantiomeric form (-)S extracted from the urine of alveolar rhabdomyosarcoma patients was determined; type: ADME, tissue-based; conditions: human; how it was run: as §2
[7] = Percent ratio of the enantiomeric form (-)S extracted from the urine of embryonal rhabdomyosarcoma patients was determined; type: ADME, tissue-based; conditions: human; how it was run: as §2
[8] = Quantity of the metabolite found in the urine of the embryonal rhabdomyosarcoma patients treated with ifosfamide from 1200 mL of urine tested on day 3; type: ADME, tissue-based; conditions: human; how it was run: as §1
[9] = Portion of holoxan excreted in the form of the metabolite from 1200 mL of urine on day 3 was determined in embryonal rhabdomyosarcoma patients treated with ifosfamide; type: ADME; conditions: human, in vivo; how it was run: as §1
[10] = Portion of holoxan excreted in the form of the metabolite from 1300 mL of urine on day 6 was determined in embryonal rhabdomyosarcoma patients treated with ifosfamide; type: ADME; conditions: human, in vivo; how it was run: as §1
[11] = Portion of holoxan excreted in the form of the metabolite from 1300 mL of urine on day 8 was determined in embryonal rhabdomyosarcoma patients treated with ifosfamide; type: ADME; conditions: human, in vivo; how it was run: as §1
[12] = Quantity of the metabolite found in the urine of the embryonal rhabdomyosarcoma patients treated with ifosfamide from 1200 mL of urine tested on day 7; type: ADME; conditions: human; how it was run: as §1
[13] = Quantity of the metabolite found in the urine of the embryonal rhabdomyosarcoma patients treated with ifosfamide from 1300 mL of urine tested on day 6; type: ADME; conditions: human; how it was run: as §1
[14] = Quantity of the metabolite found in the urine of the embryonal rhabdomyosarcoma patients treated with ifosfamide from 1300 mL of urine tested on day 8; type: ADME, tissue-based; conditions: human; how it was run: as §1
[15] = Quantity of the metabolite found in the urine of the embryonal rhabdomyosarcoma patients treated with ifosfamide from 1500 mL of urine tested on day 9; type: ADME; conditions: human; how it was run: as §1
[16] = Quantity of the metabolite found in the urine of the embryonal rhabdomyosarcoma patients treated with ifosfamide from 1600 mL of urine tested on day 10; type: ADME; conditions: human; how it was run: as §1
[17] = Quantity of the metabolite found in the urine of the embryonal rhabdomyosarcoma patients treated with ifosfamide from 1700 mL of urine tested on day 5; type: ADME; conditions: human; how it was run: as §1
[18] = Quantity of the metabolite found in the urine of the embryonal rhabdomyosarcoma patients treated with ifosfamide from 2310 mL of urine tested on day 4; type: ADME; conditions: human; how it was run: as §1
[19] = Percent ratio of the enantiomeric form (+)R extracted from the urine of embryonal rhabdomyosarcoma patients was determined; type: ADME; conditions: human; how it was run: as §2
[20] = Portion of holoxan excreted in the form of the metabolite from 1200 mL of urine on day 7 was determined in embryonal rhabdomyosarcoma patients treated with ifosfamide; type: ADME; conditions: human, in vivo; how it was run: as §1
[21] = Active metabolite of ifosfamide determined in humans; A-Active; type: ADME; conditions: human
[22] = Metabolite of ifosfamide determined in urine; NF-Not found; type: ADME, tissue-based; conditions: human

Row | SMILES | Excretion [1] [%] | Excretion [2] [%] | Excretion [3] [%] | Excretion [4] [%] | Extraction [5] [%] | Extraction [6] [%] | Extraction [7] [%] | Quantity [8] [mg] | Excretion [9] [%] | Excretion [10] [%] | Excretion [11] [%] | Quantity [12] [mg] | Quantity [13] [mg] | Quantity [14] [mg] | Quantity [15] [mg] | Quantity [16] [mg] | Quantity [17] [mg] | Quantity [18] [mg] | Extraction [19] [%] | Excretion [20] [%] | other results
1 | NP1(=O)OCCCN1CCCl (stereo not drawn) | 100 | 61 | 40.2 | 65.5 | 13 | 87 | 73 | 64 | 39.8 | 91.5 | 61.7 | 180 | 243 | 130 | 231 | 160 | 95 | 163 | 27 | 74 | 
2 | O=P(O)(NCCCl)NCCCl [PALIFOSFAMIDE] |  |  |  |  |  |  |  |  |  |  |  |  |  |  |  |  |  |  |  |  | Activity [21]: Active; Activity [22]: Not found
3 | O=C(O)CCOP(=O)(NCCCl)NCCCl | 100 | 61 | 40.2 | 65.5 |  |  |  | 70 | 39.8 | 91.5 | 61.7 | 312 | 348 | 56 | 186 | 130 | 70 | 62 |  | 74 | 
4 | O=P1(NCCCl)OCCC(O)N1CCCl (stereo not drawn) [ALDOIFOSFAMIDE] |  |  |  |  |  |  |  |  |  |  |  |  |  |  |  |  |  |  |  |  | Activity [21]: Active; Activity [22]: Not found
5 | O=P1(NCCCl)NCCCO1 (stereo not drawn) | 100 | 61 | 40.2 | 65.5 | 72 | 28 | 55 | 198 | 39.8 | 91.5 | 61.7 | 348 | 434 | 338 | 310 | 320 | 258 | 432 | 45 | 74 | 
6 | O=CCCOP(=O)(NCCCl)NCCCl |  |  |  |  |  |  |  |  |  |  |  |  |  |  |  |  |  |  |  |  | Activity [21]: Active; Activity [22]: Not found
7 | O=C1CCOP(=O)(NCCCl)N1CCCl (stereo not drawn) [4-KETOIFOSFAMIDE] | 100 | 61 | 40.2 | 65.5 |  |  |  | 44 | 39.8 | 91.5 | 61.7 | 84 | 136 | 78 | 24 | 66 | 81 | 34 |  | 74 | 
8 | O=P1(NCCCl)OCCCN1CCCl (stereo not drawn) [IFOSFAMIDE] | 100 | 61 | 40.2 | 65.5 | 57 | 43 | 45 | 348 | 39.8 | 91.5 | 61.7 | 432 | 500 | 494 | 1100 | 421 | 200 | 442 | 55 | 74 | 
